The results in this text go back to ChEMBL document CHEMBL1126631, “Synthesis and biological activities of angiotensin II, Sarilesin, and Sarmesin analogues containing Aze or Pip at position 7” (J Med Chem, 1993).

In one experiment the target is T1, Angiotensin II receptor (Rattus norvegicus, UniProt P29089+P25095+P35351).
T1 sequence (P29089 whole entry): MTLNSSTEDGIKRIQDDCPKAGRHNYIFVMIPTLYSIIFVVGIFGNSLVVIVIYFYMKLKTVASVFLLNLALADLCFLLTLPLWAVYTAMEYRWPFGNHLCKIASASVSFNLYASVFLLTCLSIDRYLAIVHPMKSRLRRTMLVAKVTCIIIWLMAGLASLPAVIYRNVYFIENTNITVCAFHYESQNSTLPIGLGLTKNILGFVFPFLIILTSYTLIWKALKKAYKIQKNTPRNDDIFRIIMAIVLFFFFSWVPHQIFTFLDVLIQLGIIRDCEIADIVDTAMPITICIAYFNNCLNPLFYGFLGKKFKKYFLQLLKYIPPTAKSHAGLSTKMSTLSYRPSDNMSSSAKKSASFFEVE
T1 sequence (P25095 whole entry): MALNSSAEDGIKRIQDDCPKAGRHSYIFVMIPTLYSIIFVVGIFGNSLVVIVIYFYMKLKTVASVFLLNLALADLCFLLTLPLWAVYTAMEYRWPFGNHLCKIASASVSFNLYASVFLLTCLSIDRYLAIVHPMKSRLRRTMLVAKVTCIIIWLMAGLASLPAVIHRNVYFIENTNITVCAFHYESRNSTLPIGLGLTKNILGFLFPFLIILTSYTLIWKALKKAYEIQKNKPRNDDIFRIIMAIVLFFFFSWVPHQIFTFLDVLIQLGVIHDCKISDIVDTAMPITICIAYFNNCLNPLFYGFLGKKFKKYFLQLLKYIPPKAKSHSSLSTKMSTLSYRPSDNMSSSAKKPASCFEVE
T1 sequence (P35351 whole entry): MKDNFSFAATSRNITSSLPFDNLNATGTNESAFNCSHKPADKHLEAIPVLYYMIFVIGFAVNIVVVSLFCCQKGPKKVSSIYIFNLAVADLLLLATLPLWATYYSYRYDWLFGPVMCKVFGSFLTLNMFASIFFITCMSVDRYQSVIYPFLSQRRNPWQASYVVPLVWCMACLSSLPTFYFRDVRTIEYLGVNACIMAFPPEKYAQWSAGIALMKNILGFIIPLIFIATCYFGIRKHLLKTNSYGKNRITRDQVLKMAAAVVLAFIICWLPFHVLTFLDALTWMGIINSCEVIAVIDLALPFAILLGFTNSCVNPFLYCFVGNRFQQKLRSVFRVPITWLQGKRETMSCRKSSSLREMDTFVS
Kind of experiment: Antagonistic activity (pA2) was determined as the negative logarithm of the concentration required to reduce the response to an EC50 dose of ANG II to the response to half the EC50. The format is functional. An outline of the steps:
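Isolated uterine horns (defatted) from diethylstilbestrol-primed virgin Sprague–Dawley rats (150–250 g), held under 1-g tension in a 3-mL bath of 150 mM NaCl, 5.6 mM KCl, 0.18 mM NaHCO3, 1.4 mM glucose, pH 7.0, oxygenated. Isotonic contractions recorded. Human ANGII as standard; values are means of the stated number of experiments.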

The target of experiment [1] is Angiotensin II receptor (Rattus norvegicus) (UniProt P29089+P25095+P35351). Description: Evaluated for its agonistic activity using rat uterus bioassay in Dawley rats (% of ANG II). The format is functional, tissue-based. An outline of the steps:
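Defatted uterine horns from diethylstilbestrol-primed virgin Sprague–Dawley rats (150–250 g), suspended under 1-g tension in a 3-mL oxygenated bath (150 mM NaCl, 5.6 mM KCl, 0.18 mM NaHCO3, 1.4 mM glucose, pH 7.0). Isotonic contractions recorded; activity found by matching the response to an equivalent human ANGII response. Values are means of the stated number of experiments.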

`CC[C@H](C)[C@H](NC(=O)[C@H](Cc1ccc(OC)cc1)NC(=O)[C@@H](NC(=O)[C@H](CCCN=C(N)N)NC(=O)CNC)C(C)C)C(=O)N[C@@H](Cc1c[nH]cn1)C(=O)N1CCCC[C@H]1C(=O)N[C@@H](Cc1ccccc1)C(=O)O` registered a pA2 at Angiotensin II receptor of 6.5.
Same read-out and setting: as for `CC[C@H](C)[C@H](NC(=O)[C@@H]1CCN1C(=O)[C@H](Cc1c[nH]cn1)NC(=O)[C@@H](NC(=O)[C@H](Cc1ccc(O)cc1)NC(=O)[C@@H](NC(=O)[C@H](CCCN=C(N)N)NC(=O)CNC)C(C)C)[C@@H](C)CC)C(=O)O`, the figure is 7.9.
In turn, `CC[C@@H](C)[C@H](NC(=O)[C@H]1CCCCN1C(=O)[C@H](Cc1c[nH]cn1)NC(=O)[C@@H](NC(=O)[C@H](Cc1ccc(O)cc1)NC(=O)[C@@H](NC(=O)[C@H](CCCN=C(N)N)NC(=O)CNC)C(C)C)[C@@H](C)CC)C(=O)O` had an Agonist activity in experiment [1] of less than 0.1.
At Angiotensin II receptor, `CC[C@H](C)[C@H](NC(=O)[C@H](Cc1ccc(OC)cc1)NC(=O)[C@@H](NC(=O)[C@H](CCCN=C(N)N)NC(=O)CNC)C(C)C)C(=O)N[C@@H](Cc1c[nH]cn1)C(=O)N1CC[C@H]1C(=O)N[C@@H](Cc1ccccc1)C(=O)O` returned a pA2 of 7.4.
The same measure, in the same setting: as for `CC[C@H](C)[C@H](NC(=O)[C@@H]1CCCCN1C(=O)[C@H](Cc1c[nH]cn1)NC(=O)[C@@H](NC(=O)[C@H](Cc1ccc(O)cc1)NC(=O)[C@@H](NC(=O)[C@H](CCCN=C(N)N)NC(=O)CNC)C(C)C)[C@@H](C)CC)C(=O)O`, the figure is 8.3.
With `CC[C@@H](C)[C@H](NC(=O)[C@H]1CCCCN1C(=O)[C@H](Cc1c[nH]cn1)NC(=O)[C@@H](NC(=O)[C@H](Cc1ccc(O)cc1)NC(=O)[C@@H](NC(=O)[C@H](CCCN=C(N)N)NC(=O)C(C)(C)N)C(C)C)[C@@H](C)CC)C(=O)O`, the Agonist activity in experiment [1] was less than 0.1.
On the same count and under the same terms, in the case of `CC[C@@H](C)[C@H](NC(=O)C1CCN1C(=O)[C@H](Cc1c[nH]cn1)NC(=O)[C@@H](NC(=O)[C@H](Cc1ccc(O)cc1)NC(=O)[C@@H](NC(=O)[C@H](CCCN=C(N)N)NC(=O)CNC)C(C)C)[C@@H](C)CC)C(=O)O` (stereo not given in full) it was less than 0.1; in that of `CC[C@@H](C)[C@H](NC(=O)C1CCN1C(=O)[C@H](Cc1c[nH]cn1)NC(=O)[C@@H](NC(=O)[C@H](Cc1ccc(O)cc1)NC(=O)[C@@H](NC(=O)[C@H](CCCN=C(N)N)NC(=O)C(C)(C)N)C(C)C)[C@@H](C)CC)C(=O)O` (stereo not given in full), less than 0.1.
The compound `CC[C@H](C)[C@H](NC(=O)[C@H](Cc1ccc(OC)cc1)NC(=O)[C@@H](NC(=O)[C@H](CCCN=C(N)N)NC(=O)CNC)C(C)C)C(=O)N[C@@H](Cc1c[nH]cn1)C(=O)N1CCC[C@H]1C(=O)N[C@@H](Cc1ccccc1)C(=O)O` came in with a pA2 at Angiotensin II receptor of 7.7.
For the compound `CC[C@H](C)[C@H](NC(=O)[C@H](Cc1ccc(O)cc1)NC(=O)[C@@H](NC(=O)[C@H](CCCN=C(N)N)NC(=O)CNC)C(C)C)C(=O)N[C@@H](Cc1c[nH]cn1)C(=O)N1CCCC[C@@H]1C(=O)N[C@@H](Cc1ccccc1)C(=O)O`, in experiment [1], the Agonist activity turned out to be 184.
`CC[C@H](C)[C@H](NC(=O)[C@H](Cc1ccc(OC)cc1)NC(=O)[C@@H](NC(=O)[C@@H](N)CCCN=C(N)N)C(C)C)C(=O)N[C@@H](Cc1c[nH]cn1)C(=O)N1CC[C@H]1C(=O)N[C@@H](Cc1ccccc1)C(=O)O` showed a pA2 on Angiotensin II receptor of less than 5.
Compound `CC[C@H](C)[C@H](NC(=O)[C@H](Cc1ccc(O)cc1)NC(=O)[C@@H](NC(=O)[C@H](CCCN=C(N)N)NC(=O)CNC)C(C)C)C(=O)N[C@@H](Cc1c[nH]cn1)C(=O)N1CCC[C@H]1C(=O)N[C@@H](Cc1ccccc1)C(=O)O` showed an Agonist activity in experiment [1] of 160.
The same measure, in the same setting: as for `CC[C@H](C)[C@H](NC(=O)[C@H](Cc1ccc(O)cc1)NC(=O)[C@@H](NC(=O)[C@H](CCCN=C(N)N)NC(=O)CNC)C(C)C)C(=O)N[C@@H](Cc1c[nH]cn1)C(=O)N1CCC1C(=O)N[C@@H](Cc1ccccc1)C(=O)O` (stereo not given in full), the figure is 98.
On the same count and under the same terms, as for `CC[C@H](C)[C@H](NC(=O)[C@H](Cc1ccc(O)cc1)NC(=O)[C@@H](NC(=O)[C@@H](N)CCCN=C(N)N)C(C)C)C(=O)N[C@@H](Cc1c[nH]cn1)C(=O)N1CCC1C(=O)N[C@@H](Cc1ccccc1)C(=O)O` (stereo not given in full), the figure is 35.
With `CC[C@H](C)[C@H](NC(=O)[C@H](Cc1ccc(OC)cc1)NC(=O)[C@@H](NC(=O)[C@@H](N)CCCN=C(N)N)C(C)C)C(=O)N[C@@H](Cc1c[nH]cn1)C(=O)N1CCCC[C@H]1C(=O)N[C@@H](Cc1ccccc1)C(=O)O`, the pA2 on Angiotensin II receptor is reported as less than 5.
In experiment [1], `CC[C@H](C)[C@H](NC(=O)[C@H](Cc1ccc(O)cc1)NC(=O)[C@@H](NC(=O)[C@H](CCCN=C(N)N)NC(=O)C(C)(C)N)C(C)C)C(=O)N[C@@H](Cc1c[nH]cn1)C(=O)N1CCC1C(=O)N[C@@H](Cc1ccccc1)C(=O)O` (stereo not given in full) came in with an Agonist activity of 34.
Same read-out and setting: as for `CC[C@H](C)[C@H](NC(=O)[C@H](Cc1ccc(O)cc1)NC(=O)[C@@H](NC(=O)[C@H](CCCN=C(N)N)NC(=O)C(C)(C)N)C(C)C)C(=O)N[C@@H](Cc1c[nH]cn1)C(=O)N1CCCC[C@@H]1C(=O)N[C@@H](Cc1ccccc1)C(=O)O`, the figure is 65.
For the compound `CC[C@H](C)[C@H](NC(=O)[C@@H]1CCN1C(=O)[C@H](Cc1c[nH]cn1)NC(=O)[C@@H](NC(=O)[C@H](Cc1ccc(O)cc1)NC(=O)[C@@H](NC(=O)[C@H](CCCN=C(N)N)NC(=O)C(C)(C)N)C(C)C)[C@@H](C)CC)C(=O)O`, on Angiotensin II receptor, the pA2 stood at 7.1.
With `CC[C@H](C)[C@H](NC(=O)[C@@H]1CCCN1C(=O)[C@H](Cc1c[nH]cn1)NC(=O)[C@@H](NC(=O)[C@H](Cc1ccc(O)cc1)NC(=O)[C@@H](NC(=O)[C@H](CCCN=C(N)N)NC(=O)CNC)C(C)C)[C@@H](C)CC)C(=O)O`, in experiment [1], the Agonist activity was found to be 0.1.
At Angiotensin II receptor, `CC[C@H](C)[C@H](NC(=O)[C@@H]1CCCCN1C(=O)[C@H](Cc1c[nH]cn1)NC(=O)[C@@H](NC(=O)[C@H](Cc1ccc(O)cc1)NC(=O)[C@@H](NC(=O)[C@H](CCCN=C(N)N)NC(=O)C(C)(C)N)C(C)C)[C@@H](C)CC)C(=O)O` gave a pA2 of 7.6.

By pA2 is commonly meant the negative logarithm of the molar antagonist concentration that doubles the agonist concentration needed for the same response. Higher therefore signals higher antagonist potency.
